High-throughput results deposited in PubChem BioAssay by several laboratories.
This is a sample that favours compounds with a hit; in the whole collection about 2.9% have one here.
IMP-1 inhibitor: blocks Pseudomonas aeruginosa IMP-1 metallo-beta-lactamase. purified IMP-1, nitrocefin hydrolysis, epi-absorbance fluorescence. inhibition, % at 5.6 µM. 290,000 tested, 0.45% active;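 active = inhibition above the mean plus 3 SD of all compounds in the same screening run, cut at about 4.5% in these data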
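system = purified recombinant IMP-1 beta-lactamase | amount = 0.2 nM IMP-1, as dispensed | medium = HEPES buffer pH 7.1 with ZnSO4 and Brij 35 | times = 25 °C, 15 min preincubation, 25 min reaction | detection = plate fluorescence quenching by hydrolysis product, ex 480/em 530 nm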
PolyA inhibitor: blocks polyadenylation in yeast reporter cells | S. cerevisiae SKY197-pL101 polyadenylation reporter, beta-gal luminescence; efflux-impaired pdr1/pdr3 knockout yeast; score 100 = 6 SD above DMSO | activity score, % at 12 µM | 300,000 tested, 0.02% active | AID 1875;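 active = lowest replicate activity score at least 50, where 100 means six control SD above control mean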;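 also: yeast exposed to compound for 9 h at 30 °C; higher score means more reporter readthrough which indicates perturbed polyadenylation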
Mot1-301 SUMO: blocks SUMOylation pathway, rescuing yeast Mot1-301 growth; S. cerevisiae Mot1-301 growth rescue, ATP luminescence, 38.5C; percent above DMSO median, 100 means doubled; growth rescue, % at 18.8 µM; 320,000 tested, 1% active; AID 2716;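 active = every valid replicate shows activation above 250% relative to neutral control wells; inactive = the rest, any valid replicate at or below 250%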
NALP1 inh: blocks the NALP1 inflammasome reconstituted in yeast; S. cerevisiae NALP1/ASC/caspase-1 growth, X-gal OD620, 72 h; inhibition, % at 10 µM; 280,000 tested, 0.61% active; in the data active = inhibition mostly above about 24%, no sharp cut-off; inactive = mostly below about 32%
VIM-2 inhibitor: blocks Pseudomonas aeruginosa VIM-2 metallo-beta-lactamase; purified VIM-2, nitrocefin hydrolysis, epi-absorbance fluorescence; inhibition, % at 5.6 µM; 290,000 tested, 0.89% active;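 active = inhibition above the mean of all tested compounds plus 3 SD, cutoff set per screening run, cut at about 7.5% in these data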;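 also: red hydrolysis product quenches plate fluorescence so inhibitors raise well fluorescence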
NALP3 yeast inh: inhibitors of NALP3 inflammasome in yeast. inhibition, % at 10 µM. Yeast reconstituted NLRP3/ASC/caspase-1, beta-gal luminescence, 24 h. AID 2825. 330,000 tested, 0.39% active;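 active = inhibition of 50% or more; inactive = inhibition below 50%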
Numbers stand for hits.

Results for Cc1ccccc1C(=O)Nc1cc(S(=O)(=O)N2CCOCC2)ccc1N1CCN(C)CC1 ?
Mot1-301 SUMO: inactive; NALP3 yeast inh: inactive

How did CC1Sc2ccc(S(=O)(=O)N3CCC(C(=O)NCc4ccccc4)CC3)cc2NC1=O (stereo not drawn) do in these assays?
IMP-1 inhibitor: inactive; PolyA inhibitor: inactive; Mot1-301 SUMO: inactive; NALP1 inh: inactive; VIM-2 inhibitor: inactive; NALP3 yeast inh: inactive

What do the screens show for `CC1CCCCC12NC(=O)N(CC(=O)OCc1cccc(F)c1)C2=O` (stereo not drawn)?
Mot1-301 SUMO: inactive; NALP3 yeast inh: inactive

Results for Cc1nc(SCc2nc3ccccc3[nH]2)c2oc3ccccc3c2n1 ?
IMP-1 inhibitor: inactive; PolyA inhibitor: inactive; Mot1-301 SUMO: inactive; NALP1 inh: inactive; VIM-2 inhibitor: 13.2; NALP3 yeast inh: inactive

What do the screens show for `NS(=O)(=O)c1ccc(CCNc2nc3c(-c4cccc(F)c4)nnn3c3ccccc23)cc1`?
IMP-1 inhibitor: inactive; PolyA inhibitor: inactive; Mot1-301 SUMO: 546; NALP1 inh: inactive; VIM-2 inhibitor: inactive; NALP3 yeast inh: inactive

What do the screens show for `COc1ccc(OC)c(S(=O)(=O)NCCS(=O)(=O)N2CCN(c3ccccc3)CC2)c1`?
IMP-1 inhibitor: inactive; PolyA inhibitor: inactive; Mot1-301 SUMO: inactive; NALP1 inh: inactive; VIM-2 inhibitor: inactive; NALP3 yeast inh: inactive

How did CC(C)(C)n1nnnc1C(c1ccc(F)cc1)N(Cc1ccc(F)cc1)Cc1ccco1 (stereo not drawn) do in these assays?
IMP-1 inhibitor: inactive; PolyA inhibitor: inactive; Mot1-301 SUMO: inactive; NALP1 inh: inactive; VIM-2 inhibitor: inactive; NALP3 yeast inh: inactive

Results for CCC(=O)N1c2ccc(S(=O)(=O)NC3CCCCC3)cc2CC1C (stereo not drawn) ?
IMP-1 inhibitor: inactive; PolyA inhibitor: inactive; Mot1-301 SUMO: inactive; NALP1 inh: inactive; VIM-2 inhibitor: inactive; NALP3 yeast inh: inactive

How did CCOC(=O)C(C)Sc1nnc2c3ccccc3n(C)c2n1 (stereo not drawn) do in these assays?
IMP-1 inhibitor: inactive; PolyA inhibitor: inactive; Mot1-301 SUMO: inactive; NALP1 inh: inactive; VIM-2 inhibitor: 8.8; NALP3 yeast inh: inactive

How did COc1ccc(S(=O)(=O)N(C)C(C)CCc2ccco2)cc1 (stereo not drawn) do in these assays?
IMP-1 inhibitor: 4.9; PolyA inhibitor: inactive; Mot1-301 SUMO: inactive; NALP1 inh: inactive; VIM-2 inhibitor: inactive; NALP3 yeast inh: inactive

How did CCOC(=O)c1c(C)n(C)c2ccc(OCC(O)CNCCc3ccccc3)cc12 (stereo not drawn) do in these assays?
IMP-1 inhibitor: inactive; PolyA inhibitor: inactive; Mot1-301 SUMO: inactive; NALP1 inh: inactive; VIM-2 inhibitor: 9.7; NALP3 yeast inh: inactive

What do the screens show for `CCN(CC)CCCOc1nc(C)nc2c1oc1ccccc12`?
IMP-1 inhibitor: inactive; NALP1 inh: inactive; VIM-2 inhibitor: 31

What do the screens show for `COCCn1c(-c2ccccc2)cnc1SCC(=O)Nc1cccc2ccccc12`?
IMP-1 inhibitor: inactive; PolyA inhibitor: inactive; Mot1-301 SUMO: inactive; NALP1 inh: 73.6; VIM-2 inhibitor: inactive; NALP3 yeast inh: inactive

How did O=C(N/N=C\C=C\c1ccco1)c1cc(-c2ccc3ccccc3c2)n[nH]1 do in these assays?
IMP-1 inhibitor: inactive; PolyA inhibitor: inactive; Mot1-301 SUMO: 593.7; NALP1 inh: inactive; VIM-2 inhibitor: inactive; NALP3 yeast inh: inactive

How did CCN1CCN(Cc2ccc(NC(=O)c3ccc(C)c(NC(=O)c4cccc(-c5cn[nH]c(=O)c5)c4)c3)cc2C(F)(F)F)CC1 do in these assays?
IMP-1 inhibitor: 9.3; PolyA inhibitor: inactive; Mot1-301 SUMO: inactive; NALP1 inh: inactive; VIM-2 inhibitor: inactive; NALP3 yeast inh: inactive

How did CC(=O)c1ccc(S(=O)(=O)N2CCN(C(=O)CSC(=S)N3CCCC3)CC2)cc1 do in these assays?
PolyA inhibitor: inactive; Mot1-301 SUMO: inactive; NALP3 yeast inh: inactive

What do the screens show for `Cc1ccc(Cl)cc1-n1ncc2c(NNC(=O)c3ccco3)ncnc21`?
IMP-1 inhibitor: inactive; PolyA inhibitor: inactive; Mot1-301 SUMO: 348; NALP1 inh: inactive; VIM-2 inhibitor: inactive; NALP3 yeast inh: inactive

How did O=C(CSc1cn[nH]n1)Nc1ccccc1C(F)(F)F do in these assays?
IMP-1 inhibitor: inactive; PolyA inhibitor: inactive; Mot1-301 SUMO: inactive; NALP1 inh: inactive; VIM-2 inhibitor: inactive; NALP3 yeast inh: inactive

What do the screens show for `COc1ccc(CC(=O)Nc2ccc(C(C)=O)cc2)cc1`?
IMP-1 inhibitor: 8.0; PolyA inhibitor: inactive; Mot1-301 SUMO: inactive; NALP1 inh: inactive; VIM-2 inhibitor: inactive; NALP3 yeast inh: inactive

Results for CCn1cc(S(=O)(=O)NCCc2ccccc2OC)cn1 ?
IMP-1 inhibitor: inactive; PolyA inhibitor: inactive; Mot1-301 SUMO: inactive; NALP1 inh: inactive; VIM-2 inhibitor: inactive; NALP3 yeast inh: inactive
